Experiments:
Assay type in all cases: functional
Settings in all cases: UCA 992, 144 h
[1] = system: Botrytis cinerea; assay: Antifungal activity against Botryotinia fuckeliana UCA 992 assessed as inhibition of radial growth at 200 ug/mL after 6 days relative to control
Method in brief: (§1)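 Radial growth assay on glucose-malt-peptone-agar (61 g/L, pH 6.5-7.0). Compounds dissolved in EtOH, giving 50-200 mg L-1 final in the medium, with equal EtOH in control and treated plates. A 5 mm mycelial disk from an actively growing culture was placed at the plate centre and radial growth followed for 6 days. % inhibition = 100 - [(treated growth/control growth) × 100]. At least three independent experiments, each in triplicate, ± SD.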

[2] = system: Botrytis cinerea; assay: Antifungal activity against Botryotinia fuckeliana UCA 992 assessed as inhibition of radial growth at 100 ug/mL after 6 days relative to control; method in brief: as §1
[3] = system: Botrytis cinerea; assay: Antifungal activity against Botryotinia fuckeliana UCA 992 assessed as inhibition of radial growth at 50 ug/mL after 6 days relative to control; method in brief: as §1

SMILES	inhibition at 200 µg/mL [1] [%]	inhibition at 100 µg/mL [2] [%]	inhibition at 50 µg/mL [3] [%]
CC1(C)C[C@H](O)[C@]23CC[C@H](O)[C@@](C)(CC[C@@H]12)C3	30	24	21
CO[C@H]1CC(C)(C)[C@@H]2CC[C@@]3(C)C[C@]12CCC3=O	76	42	17
CC1(C)CC(=O)[C@]23CCC(=O)[C@@](C)(CC[C@@H]12)C3	36	25	21
CO[C@H]1CC(C)(C)[C@@H]2CC[C@@]3(CO)C[C@]12CC[C@H]3O	24	9	2
CO[C@H]1CC(C)(C)[C@@H]2CC[C@@]3(C)C[C@]12CC[C@@H]3O	65	43	29
C=CCO[C@H]1CC(C)(C)[C@@H]2CC[C@@]3(C)C[C@]12CC[C@H]3O	82	72	63
CC1(C)C[C@H](OCCN)[C@]23CC[C@@H](O)[C@@](C)(CC[C@@H]12)C3	97	82	50
CC1(C)C[C@H](OCCCl)[C@]23CC[C@@H](O)[C@@](C)(CC[C@@H]12)C3	66	64	56
CC1(C)C[C@H](OCCBr)[C@]23CC[C@@H](O)[C@@](C)(CC[C@@H]12)C3	77	73	68
CC1(C)C[C@H](OCCI)[C@]23CC[C@@H](O)[C@@](C)(CC[C@@H]12)C3	70	67	65
CC1(C)C[C@H](OCCS)[C@]23CC[C@@H](O)[C@@](C)(CC[C@@H]12)C3	28	27	27
CC1(C)C[C@H](OCC[N+](=O)[O-])[C@]23CC[C@@H](O)[C@@](C)(CC[C@@H]12)C3	90	86	80
CC1(C)C[C@H](OCCO)[C@]23CC[C@@H](O)[C@@](C)(CC[C@@H]12)C3	60	54	48
CC1(C)C[C@H](OCCn2ccnc2)[C@]23CC[C@@H](O)[C@@](C)(CC[C@@H]12)C3	98	84	67
CC1(C)C[C@H](OCCOc2ccc([N+](=O)[O-])cc2)[C@]23CC[C@@H](O)[C@@](C)(CC[C@@H]12)C3	81	79	76
CC1(C)C[C@H](OCCSC(=N)N)[C@]23CC[C@@H](O)[C@@](C)(CC[C@@H]12)C3	97	83	70
CC1(C)C[C@H](OCCSc2ccccc2)[C@]23CC[C@@H](O)[C@@](C)(CC[C@@H]12)C3	24	12	6
CC1(C)C[C@H](OCCn2cncn2)[C@]23CC[C@@H](O)[C@@](C)(CC[C@@H]12)C3	86	57	34
CC(C)(C)O[C@H]1CC(C)(C)[C@@H]2CC[C@@]3(C)C[C@]12CC[C@H]3O	78	66	59
CC1(C)C[C@H](SCCS)[C@]23CC[C@@H](O)[C@@](C)(CC[C@@H]12)C3	38	34	32
CC1(C)C[C@H](OCCN2C(=O)c3ccccc3C2=O)[C@]23CC[C@@H](O)[C@@](C)(CC[C@@H]12)C3	60	55	50
CO[C@H]1CC(C)(C)[C@@H]2CC[C@@]3(C)C[C@]12CC[C@H]3O [2BETA-METHOXYCLOVAN-9ALPHA-OL]	83	60	49
CC1(C)C[C@H](O)[C@]23CC[C@@H](O)[C@@](C)(CC[C@@H]12)C3 [CLOVANEDIOL]	63	50	36
